Measured values published in ChEMBL document CHEMBL1649468, “AAC(6')-Iaf, a novel aminoglycoside 6'-N-acetyltransferase from multidrug-resistant Pseudomonas aeruginosa clinical isolates” (2009).
In brackets after ≈: the same amount, converted by molar mass.

Experiments:
Pseudomonas aeruginosa [1] = assay: Antimicrobial activity against Pseudomonas aeruginosa isolate IMCJ798 by microdilution method; assay type: functional
How it was run: (§1)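 Broth microdilution MIC following CLSI-recommended protocols, tested on multidrug-resistant clinical P. aeruginosa isolates against a panel of individual aminoglycosides. MIC reported in μg/ml.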

Pseudomonas aeruginosa [2] = assay: Antimicrobial activity against Pseudomonas aeruginosa isolate IMCJ799 by microdilution method; assay type: functional; how it was run: as §1
Pseudomonas aeruginosa [3] = assay: Antimicrobial activity against rifampin-resistant Pseudomonas aeruginosa ATCC 27853 by microdilution method; assay type: functional
Pseudomonas aeruginosa [4] = assay: Antimicrobial activity against multidrug resistant Pseudomonas aeruginosa isolate IMCJ2S1 by microdilution method; assay type: functional
Escherichia coli [5] = assay: Antimicrobial activity against Escherichia coli JM109 transformant harboring pSTV28 plasmid expressing aac(6')-Iaf wild type gene by microdilution method; assay type: functional
How it was run: (§2)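 Broth microdilution MICs followed CLSI protocols. The test strains were E. coli JM109 carrying the vector pSTV28 alone or pSTV28 bearing aac(6′)-Iaf (wild type or TTG→ATG start codon). Each strain was tested in Mueller-Hinton broth containing chloramphenicol (30 μg/ml) plus serial dilutions of individual aminoglycosides. MICs are reported in μg/ml.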

Escherichia coli [6] = assay: Antimicrobial activity against Escherichia coli JM109 transformant harboring pSTV28 plasmid expressing aac(6')-Iaf (TTG-ATG) mutant gene by microdilution method; assay type: functional; how it was run: as §2
Escherichia coli [7] = assay: Antimicrobial activity against Escherichia coli JM109 transformant harboring pSTV28 plasmid by microdilution method
Pseudomonas aeruginosa [8] = assay: Antimicrobial activity against multidrug resistant Pseudomonas aeruginosa by microdilution method; assay type: functional
Pseudomonas aeruginosa [9] = assay: Antimicrobial activity against rifampin-resistant Pseudomonas aeruginosa ATCC 27853 by microdilution method in presence of beta-lactamase inhibitor Tazobactam; assay type: functional
Pseudomonas aeruginosa [10] = assay: Antimicrobial activity against Pseudomonas aeruginosa isolate IMCJ798 by microdilution method in presence of beta-lactamase inhibitor Tazobactam; assay type: functional
Pseudomonas aeruginosa [11] = assay: Antimicrobial activity against Pseudomonas aeruginosa isolate IMCJ799 by microdilution method in presence of beta-lactamase inhibitor Tazobactam; assay type: functional
Pseudomonas aeruginosa [12] = assay: Antimicrobial activity against multidrug resistant Pseudomonas aeruginosa isolate IMCJ2S1 by microdilution method in presence of beta-lactamase inhibitor Tazobactam; assay type: functional

Molecule: POLYMYXIN B
- MIC (Pseudomonas aeruginosa [1]): 4 mg/L
- MIC (Pseudomonas aeruginosa [2]): 4 mg/L
- MIC (Pseudomonas aeruginosa [3]): 2 mg/L
- MIC (Pseudomonas aeruginosa [4]): 2 mg/L

Molecule: NCC[C@H](O)C(=O)N[C@@H]1C[C@H](N)[C@@H](O[C@H]2O[C@H](CN)CC[C@H]2N)[C@H](O)[C@H]1O[C@H]1O[C@H](CO)[C@@H](O)[C@H](N)[C@H]1O [ARBEKACIN]
- MIC (Pseudomonas aeruginosa [1]): 8 mg/L (≈ 14.5 µM)
- MIC (Pseudomonas aeruginosa [2]): 16 mg/L (≈ 29 µM)
- MIC (Escherichia coli [5]): 4 mg/L (≈ 7.24 µM)
- MIC (Pseudomonas aeruginosa [3]): < 0.5 mg/L
- MIC (Escherichia coli [6]): 4 mg/L (≈ 7.24 µM)
- MIC (Escherichia coli [7]): 2 mg/L (≈ 3.62 µM)
- MIC (Pseudomonas aeruginosa [4]): 2 mg/L (≈ 3.62 µM)

Molecule: CN[C@@H]1[C@@H](O)C(O[C@@H]2[C@@H](O)[C@H](OC3O[C@H](CN)[C@@H](O)[C@H](O)[C@H]3O)[C@@H](N)C[C@H]2NC(=O)[C@@H](O)CN)OC[C@]1(C)O (some centres undefined) [ISOPAMICIN]
- MIC (Pseudomonas aeruginosa [1]): > 128 mg/L
- MIC (Pseudomonas aeruginosa [2]): > 128 mg/L
- MIC (Escherichia coli [5]): 4 mg/L (≈ 7.02 µM)
- MIC (Escherichia coli [6]): 16 mg/L (≈ 28.1 µM)
- MIC (Escherichia coli [7]): 1 mg/L (≈ 1.76 µM)

Molecule: CCN1CCN(C(=O)N[C@@H](C(=O)N[C@@H]2C(=O)N3[C@@H]2SC(C)(C)[C@@H]3C(=O)O)c2ccccc2)C(=O)C1=O [PIPERACILLIN]
- MIC (Pseudomonas aeruginosa [1]): 256 mg/L (≈ 495 µM)
- MIC (Pseudomonas aeruginosa [2]): 256 mg/L (≈ 495 µM)
- MIC (Pseudomonas aeruginosa [3]): < 4 mg/L
- MIC (Pseudomonas aeruginosa [4]): 256 mg/L (≈ 495 µM)

Molecule: GENTAMICIN
- MIC (Pseudomonas aeruginosa [1]): 4 mg/L
- MIC (Pseudomonas aeruginosa [2]): 2 mg/L
- MIC (Escherichia coli [5]): 1 mg/L
- MIC (Pseudomonas aeruginosa [3]): < 1 mg/L
- MIC (Escherichia coli [6]): 1 mg/L
- MIC (Pseudomonas aeruginosa [4]): 16 mg/L

Molecule: CC(C)(O/N=C(\C(=O)N[C@@H]1C(=O)N2C(C(=O)[O-])=C(C[n+]3ccccc3)CS[C@H]12)c1csc(N)n1)C(=O)O [CEFTAZIDIME]
- MIC (Pseudomonas aeruginosa [1]): 512 mg/L (≈ 937 µM)
- MIC (Pseudomonas aeruginosa [2]): 512 mg/L (≈ 937 µM)
- MIC (Pseudomonas aeruginosa [3]): < 1 mg/L
- MIC (Pseudomonas aeruginosa [4]): 512 mg/L (≈ 937 µM)

Molecule: CN[C@@H]1[C@@H](O)[C@@H](O[C@@H]2[C@@H](O)[C@H](O[C@H]3OC(CN)=CC[C@H]3N)[C@@H](N)C[C@H]2N)OC[C@]1(C)O [SISOMICIN]
- MIC (Pseudomonas aeruginosa [1]): 32 mg/L (≈ 71.5 µM)
- MIC (Pseudomonas aeruginosa [2]): 32 mg/L (≈ 71.5 µM)
- MIC (Escherichia coli [5]): 1 mg/L (≈ 2.23 µM)
- MIC (Escherichia coli [6]): 2 mg/L (≈ 4.47 µM)
- MIC (Escherichia coli [7]): 0.5 mg/L (≈ 1.12 µM)

Molecule: NC[C@@H]1O[C@H](O[C@H]2[C@@H](O)[C@H](O[C@@H]3[C@@H](O)[C@H](N)C[C@H](N)[C@H]3O[C@H]3O[C@H](CN)[C@@H](O)[C@H](O)[C@H]3N)O[C@@H]2CO)[C@H](N)[C@@H](O)[C@@H]1O [FRAMYCETIN]
- MIC (Pseudomonas aeruginosa [1]): 8 mg/L (≈ 13 µM)
- MIC (Pseudomonas aeruginosa [2]): 8 mg/L (≈ 13 µM)
- MIC (Escherichia coli [5]): 4 mg/L (≈ 6.51 µM)
- MIC (Escherichia coli [6]): 4 mg/L (≈ 6.51 µM)
- MIC (Escherichia coli [7]): 2 mg/L (≈ 3.25 µM)

Molecule: NCC[C@H](O)C(=O)N[C@@H]1C[C@H](N)[C@@H](O[C@H]2O[C@H](CN)[C@@H](O)[C@H](O)[C@H]2O)[C@H](O)[C@H]1O[C@H]1O[C@H](CO)[C@@H](O)[C@H](N)[C@H]1O [AMIKACIN]
- MIC (Pseudomonas aeruginosa [8]): ≥ 32 mg/L
- MIC (Pseudomonas aeruginosa [1]): 128 mg/L (≈ 219 µM)
- MIC (Pseudomonas aeruginosa [2]): 128 mg/L (≈ 219 µM)
- MIC (Escherichia coli [5]): 16 mg/L (≈ 27.3 µM)
- MIC (Pseudomonas aeruginosa [3]): 2 mg/L (≈ 3.42 µM)
- MIC (Escherichia coli [6]): 32 mg/L (≈ 54.6 µM)
- MIC (Escherichia coli [7]): 1 mg/L (≈ 1.71 µM)
- MIC (Pseudomonas aeruginosa [4]): 128 mg/L (≈ 219 µM)

Molecule: C[C@H]1[C@H](NC(=O)/C(=N\OC(C)(C)C(=O)O)c2csc(N)n2)C(=O)N1S(=O)(=O)O [AZTREONAM]
- MIC (Pseudomonas aeruginosa [1]): 64 mg/L (≈ 147 µM)
- MIC (Pseudomonas aeruginosa [2]): 64 mg/L (≈ 147 µM)
- MIC (Pseudomonas aeruginosa [3]): 2 mg/L (≈ 4.59 µM)
- MIC (Pseudomonas aeruginosa [4]): 128 mg/L (≈ 294 µM)

Molecule: C[C@]1(Cn2ccnn2)[C@H](C(=O)O)N2C(=O)C[C@H]2S1(=O)=O [TAZOBACTAM]
- MIC (Pseudomonas aeruginosa [9]): 4 mg/L
- MIC (Pseudomonas aeruginosa [10]): 256 mg/L
- MIC (Pseudomonas aeruginosa [11]): 256 mg/L
- MIC (Pseudomonas aeruginosa [12]): 256 mg/L

Molecule: CC1COc2c(N3CCN(C)CC3)c(F)cc3c(=O)c(C(=O)O)cn1c23 (centres undefined) [OFLOXACIN]
- MIC (Pseudomonas aeruginosa [8]): ≥ 4 mg/L
- MIC (Pseudomonas aeruginosa [1]): > 128 mg/L
- MIC (Pseudomonas aeruginosa [2]): > 128 mg/L
- MIC (Pseudomonas aeruginosa [3]): < 0.5 mg/L

Molecule: C[C@@H](O)[C@H]1C(=O)N2C(C(=O)O)=C(S[C@@H]3CN[C@H](C(=O)N(C)C)C3)[C@H](C)[C@H]12 [MEROPENEM]
- MIC (Pseudomonas aeruginosa [8]): ≥ 16 mg/L
- MIC (Pseudomonas aeruginosa [1]): > 512 mg/L
- MIC (Pseudomonas aeruginosa [2]): > 512 mg/L
- MIC (Pseudomonas aeruginosa [3]): 1 mg/L (≈ 2.61 µM)
- MIC (Pseudomonas aeruginosa [4]): 512 mg/L (≈ 1340 µM)

Molecule: CCN[C@@H]1C[C@H](N)[C@@H](O[C@H]2OC(CN)=CC[C@H]2N)[C@H](O)[C@H]1O[C@H]1OC[C@](C)(O)[C@H](NC)[C@H]1O [NETILMICIN]
- MIC (Pseudomonas aeruginosa [1]): > 128 mg/L
- MIC (Pseudomonas aeruginosa [2]): > 128 mg/L
- MIC (Escherichia coli [5]): 8 mg/L (≈ 16.8 µM)
- MIC (Escherichia coli [6]): 8 mg/L (≈ 16.8 µM)
- MIC (Escherichia coli [7]): 0.5 mg/L (≈ 1.05 µM)

Molecule: C[C@@H](O)[C@H]1C(=O)N2C(C(=O)O)=C(SCCNC=N)C[C@H]12 [IMIPENEM ANHYDROUS]
- MIC (Pseudomonas aeruginosa [1]): 128 mg/L (≈ 428 µM)
- MIC (Pseudomonas aeruginosa [2]): 128 mg/L (≈ 428 µM)
- MIC (Pseudomonas aeruginosa [3]): 4 mg/L (≈ 13.4 µM)
- MIC (Pseudomonas aeruginosa [4]): 128 mg/L (≈ 428 µM)

Molecule: NC[C@H]1O[C@H](O[C@H]2[C@H](O)[C@@H](O[C@H]3O[C@H](CO)[C@@H](O)[C@H](N)[C@H]3O)[C@H](N)C[C@@H]2N)[C@H](O)[C@@H](O)[C@@H]1O [KANAMYCIN]
- MIC (Pseudomonas aeruginosa [1]): > 128 mg/L
- MIC (Pseudomonas aeruginosa [2]): > 128 mg/L
- MIC (Escherichia coli [5]): 64 mg/L (≈ 132 µM)
- MIC (Escherichia coli [6]): 128 mg/L (≈ 264 µM)
- MIC (Escherichia coli [7]): 2 mg/L (≈ 4.13 µM)

Molecule: NC[C@H]1O[C@H](O[C@H]2[C@H](O)[C@@H](O[C@H]3O[C@H](CO)[C@@H](O)[C@H](N)[C@H]3O)[C@H](N)C[C@@H]2N)[C@H](N)C[C@@H]1O [TOBRAMYCIN]
- MIC (Pseudomonas aeruginosa [1]): 32 mg/L (≈ 68.4 µM)
- MIC (Pseudomonas aeruginosa [2]): 32 mg/L (≈ 68.4 µM)
- MIC (Escherichia coli [5]): 4 mg/L (≈ 8.56 µM)
- MIC (Escherichia coli [6]): 4 mg/L (≈ 8.56 µM)
- MIC (Escherichia coli [7]): 0.125 mg/L (≈ 0.267 µM)

Molecule: NC[C@@H]1CC[C@@H](N)[C@@H](O[C@H]2[C@H](O)[C@@H](O[C@H]3O[C@H](CO)[C@@H](O)[C@H](N)[C@H]3O)[C@H](N)C[C@@H]2N)O1 [DIBEKACIN]
- MIC (Pseudomonas aeruginosa [1]): > 128 mg/L
- MIC (Pseudomonas aeruginosa [2]): > 128 mg/L
- MIC (Escherichia coli [5]): 16 mg/L (≈ 35.4 µM)
- MIC (Escherichia coli [6]): 32 mg/L (≈ 70.9 µM)
- MIC (Escherichia coli [7]): 1 mg/L (≈ 2.21 µM)
